# Assay results published in PubChem BioAssay.
# Active and inactive are the calls of the source.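 How the source made its calls, unless noted: active means potentiation averaged over duplicate wells exceeding buffer-only control mean by more than 3 SD; inactive means the rest.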
# Assays:
# [1] = nonspecific flux increase, KCNQ1-free cells – parental CHO cells, counter-screen for KCNQ1 potentiator project (AID 493006;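 active means duplicate-averaged activation above buffer control mean plus 5 SD of those controls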); conditions: parental CHO-K1 cells, FluxOR thallium flux, at 10 µM; hits give high values
# Procedure, shortened: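 Test system: parental CHO-K1 cells, FluxOR dye-loaded / Probe or stimulus: potassium plus thallium depolarizing stimulus, 5x stock 12.5 mM K2SO4, Tl2SO4 / Timing: overnight 37 °C plating, 90 min dye, 20 min dark compound / Measured by: kinetic thallium-flux fluorescence / Read-out: max-minus-min fluorescence over baseline, percent of buffer-to-R-L3 span / Benchmarks: buffer and R-L3 controls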
# [2] = target: Potassium voltage-gated channel subfamily KQT member 1 (Homo sapiens) (UniProt P51787); assay: enhancement of KCNQ1 channel thallium flux – FluxOR thallium flux, CHO cells, duplicates, confirmation (AID 493007); conditions: KCNQ1 cell line, FluxOR thallium flux fluorescence, at 10 µM; hits give high values, % of reference activator effect, buffer zero;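 on outcome: cells depolarized by a potassium plus thallium sulfate stimulus after compound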;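 on potentiation: 0% = buffer-only wells and 100% = R-L3 activator control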
# Chain of Potassium voltage-gated channel subfamily KQT member 1 (Homo sapiens) (P51787 whole entry, looked up): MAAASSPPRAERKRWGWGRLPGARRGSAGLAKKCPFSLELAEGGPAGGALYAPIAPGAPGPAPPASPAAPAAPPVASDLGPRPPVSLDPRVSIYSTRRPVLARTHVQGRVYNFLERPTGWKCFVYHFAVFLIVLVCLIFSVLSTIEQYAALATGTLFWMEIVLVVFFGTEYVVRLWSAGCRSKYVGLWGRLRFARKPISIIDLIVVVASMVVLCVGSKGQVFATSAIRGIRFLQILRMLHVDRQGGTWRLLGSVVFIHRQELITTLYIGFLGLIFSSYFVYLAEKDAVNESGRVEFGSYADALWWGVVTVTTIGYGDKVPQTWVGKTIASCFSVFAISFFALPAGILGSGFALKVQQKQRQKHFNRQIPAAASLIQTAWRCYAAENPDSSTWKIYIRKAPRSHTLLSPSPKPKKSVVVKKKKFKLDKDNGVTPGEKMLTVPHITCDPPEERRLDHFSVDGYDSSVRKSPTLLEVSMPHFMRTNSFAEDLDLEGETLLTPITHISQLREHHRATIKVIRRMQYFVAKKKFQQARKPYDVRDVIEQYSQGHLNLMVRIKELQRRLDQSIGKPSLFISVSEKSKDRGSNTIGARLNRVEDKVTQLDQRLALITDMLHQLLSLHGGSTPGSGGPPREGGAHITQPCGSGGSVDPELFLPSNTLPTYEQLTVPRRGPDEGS
# Procedure, shortened: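 Assay system: CHO cells carrying KCNQ1 | Controls: Buffer and R-L3 controls | Schedule: FluxOR dye loading 90 min, compound exposure 20 min, room temperature | Read-out: Baseline-normalized fluorescence change, percent of buffer-to-R-L3 range | Replicates: Each compound tested in duplicate | Technique: Kinetic thallium influx fluorescence with FluxOR dye, 10 s baseline, 110 s post-stimulus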
# [3] = target: Potassium voltage-gated channel subfamily KQT member 2 (Rattus norvegicus) (UniProt O88943); assay: KCNQ2 thallium flux enhancement – KCNQ2-CHO-K1 cells, selectivity assay for KCNQ1 potentiator project (AID 493009;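 active means mean duplicate potentiation above the buffer control mean plus 5 SD of buffer wells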;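 further: assay conditions were tuned for KCNQ1 rather than KCNQ2 modulators; signal is max minus min fluorescence divided by baseline after thallium stimulus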); conditions: FluxOR thallium flux fluorescence, at 10 µM; hits give high values, scaled: buffer 0, activator control 100
# Chain of Potassium voltage-gated channel subfamily KQT member 2 (Rattus norvegicus) (O88943 whole entry, looked up): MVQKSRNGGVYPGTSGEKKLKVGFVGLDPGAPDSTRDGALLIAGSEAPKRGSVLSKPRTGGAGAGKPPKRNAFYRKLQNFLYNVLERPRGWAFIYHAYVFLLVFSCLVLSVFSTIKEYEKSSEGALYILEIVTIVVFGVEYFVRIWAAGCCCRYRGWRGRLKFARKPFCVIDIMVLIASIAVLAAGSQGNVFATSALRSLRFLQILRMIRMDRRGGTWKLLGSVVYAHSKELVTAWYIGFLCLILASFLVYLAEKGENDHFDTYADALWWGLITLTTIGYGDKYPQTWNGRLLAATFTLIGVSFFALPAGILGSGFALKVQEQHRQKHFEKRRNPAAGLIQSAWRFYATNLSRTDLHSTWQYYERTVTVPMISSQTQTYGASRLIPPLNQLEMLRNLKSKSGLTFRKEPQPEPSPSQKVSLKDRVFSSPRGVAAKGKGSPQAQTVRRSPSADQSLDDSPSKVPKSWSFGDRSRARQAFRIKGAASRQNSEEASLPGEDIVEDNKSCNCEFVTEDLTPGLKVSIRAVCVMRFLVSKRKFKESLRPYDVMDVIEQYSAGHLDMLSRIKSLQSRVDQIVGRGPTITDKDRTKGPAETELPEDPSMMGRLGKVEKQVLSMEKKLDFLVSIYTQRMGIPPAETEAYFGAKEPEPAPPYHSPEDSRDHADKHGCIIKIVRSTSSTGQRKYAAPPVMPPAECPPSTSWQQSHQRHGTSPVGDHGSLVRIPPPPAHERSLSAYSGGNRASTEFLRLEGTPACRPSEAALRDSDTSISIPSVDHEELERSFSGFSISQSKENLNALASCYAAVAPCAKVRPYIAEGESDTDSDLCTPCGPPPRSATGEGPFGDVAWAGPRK
# [4] = target: Potassium voltage-gated channel subfamily KQT member 1 (Homo sapiens) (UniProt P51787); assay: KCNQ1 activators by electrophysiology – IonWorks patch clamp, KCNQ1-CHO cells, orthogonal assay for KCNQ1 potentiator project, confirmation (AID 493184;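 active means current rise at least 3 SD above the untreated control mean in each of two repeat wells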); conditions: automated patch clamp current, at 10 µM; hits give high values
# Procedure, shortened: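 Material: KCNQ1-expressing CHO cells; doses: 10 µM final, single point; probe or stimulus: voltage step from -90 mV holding to +40 mV, 2,000 ms; signal: automated voltage clamp, amphotericin B perforated patch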
SMILES,activation [1],potentiation [2],potentiation [3],outcome [4],outcome [1],outcome [2],outcome [3]
Oc1[nH]c2c(Cl)cc(Cl)cc2c1N=NC(=S)NCC1CCCO1 (stereo not given),346% (active),277% (active),454% (active),inactive,,,
COCCCn1c(=S)[nH]c2c(sc3ccccc32)c1=O,176% (active),69.5% (active),160% (active),inactive,,,
Cc1ccc(C(=O)CC(=O)COc2ccc(Cl)cc2)cc1,,184% (active),252% (active),inactive,inactive,,
CCn1c(=S)[nH]c2sc3c(c2c1=O)CCCC3,338% (active),149% (active),383% (active),inactive,,,
Cc1nc(NCCc2cnc[nH]2)c2oc3ccccc3c2n1,,,,inactive,inactive,inactive,inactive
CNC(C)C#Cc1ccc2sc3cccc(OC)c3c(=O)c2c1 (stereo not given),,,,inactive,inactive,inactive,inactive
CCOC(=O)c1c(-c2ccccc2)oc2ccc(O)c(CN3CCN(C)CC3)c12,,,,inactive,inactive,inactive,inactive
CCOC(=O)CC1=NS(=O)(=O)c2ccccc2N1,,,,inactive,inactive,inactive,inactive
CCC1(c2ccccc2)NC(=S)N(c2ccc(C)c(C)c2)N1 (stereo not given),542% (active),271% (active),572% (active),inactive,,,
CCCS(=O)(=O)c1c(S(=O)(=O)CCC)c2c(C(N)=O)cccn2c1C(=O)c1ccc(F)cc1,,,,inactive,inactive,inactive,inactive
O=c1[nH]c(Nc2ccccc2)cc2cc(Br)ccc12,,,,inactive,inactive,inactive,inactive
CC(C)n1c(=S)[nH]c2scc(-c3cccs3)c2c1=O,491% (active),200% (active),465% (active),inactive,,,
CC1(C)Cc2c(sc(/N=C/N3CCCCCC3)c2C#N)C(C)(C)N1,,,,inactive,inactive,inactive,inactive
Oc1c(Cl)cc(Cl)cc1C=Nc1ccc2c(c1)OCCO2,174% (active),25.5% (active),,inactive,,,inactive
COc1cccc(OCC(=O)NNC(=O)C(=O)Nc2ccc(OC)cc2OC)c1,172% (active),55.5% (active),222% (active),inactive,,,
CCOC(=O)C1CCN(C(=O)COc2cc(C)c(Br)c(C)c2)CC1,,,,inactive,inactive,inactive,inactive
CC(=O)c1c(N2CCOCC2)[nH]c(-c2ccccc2)nc1=S,202% (active),66.5% (active),204% (active),inactive,,,
CC(/C=N/n1c(-c2ccc(C)cc2)n[nH]c1=S)=C\c1ccco1,,,,inactive,inactive,inactive,inactive
CC(=O)c1ccc(OCc2cc(C(=O)N(C)Cc3nc4c(C)cccc4[nH]3)no2)cc1,,18% (active),,inactive,inactive,,inactive
COCCN1CCCC(CNCc2cn(C)nc2-c2ccc(Oc3ccccc3)cc2)C1 (stereo not given),,,,inactive,inactive,inactive,inactive

SMILES,activation [1],potentiation [2],potentiation [3],outcome [4],outcome [1],outcome [2],outcome [3]
O=C(COC(=O)CNC(=O)c1ccc(Cl)cc1Cl)Nc1cccc(S(=O)(=O)N2CCCC2)c1,,,,inactive,inactive,inactive,inactive
COC(=O)C1=C(C)NC(C)=C(C(=O)OC)C1c1ccccc1[N+](=O)[O-],,,,inactive,inactive,inactive,inactive
O=C(O)CSc1cc(NS(=O)(=O)c2ccc(Br)cc2)c2ccccc2c1O,,,,inactive,inactive,inactive,inactive
O=C(COc1ccc(Cl)cc1)NNC(=O)C(=O)NC1CCCCC1,,,158% (active),inactive,inactive,inactive,
S=c1[nH]c2cc(-c3ccccc3)ccc2o1,306% (active),89.5% (active),318% (active),inactive,,,
CCc1ccc(NC(=O)C(=O)NNC(=O)COc2cccc(OC)c2)cc1,164% (active),76% (active),251% (active),inactive,,,
CC(NC(=O)c1ccncc1)C(C)(C)C (stereo not given),,,,inactive,inactive,inactive,inactive
Cc1cc(Cl)ccc1OCC(=O)N/N=C1\CC2C=CCC12 (stereo not given),,,,inactive,inactive,inactive,inactive
CN(c1ccccc1)S(=O)(=O)c1ccc(NC(=O)c2nc(S(C)(=O)=O)ncc2Cl)cc1,,,,inactive,inactive,inactive,inactive
CCOC(=O)c1cccc(NC(=O)CCc2ccccc2)c1,,,,inactive,inactive,inactive,inactive
Cc1nc2sc(C(c3ccccc3)N3CCN(C(=O)c4ccco4)CC3)c(O)n2n1 (stereo not given),,,,inactive,inactive,inactive,inactive
O=c1ccc(-c2ccc(S(=O)(=O)Nc3ccccc3)o2)n[nH]1,,,,inactive,inactive,inactive,inactive
Cc1ccccc1Cn1c(O)c(N=NC(=S)Nc2ccccc2F)c2ccccc21,,36% (active),,inactive,inactive,,inactive
Cc1[nH]n(-c2ccc(F)cc2)c(=O)c1/C=N/c1sc2c(c1C#N)CCCC2,276% (active),85.5% (active),246% (active),inactive,,,
CN(C)CCNC(=O)c1ccc2c(=O)n(Cc3ccc(Cl)cc3)c(=S)[nH]c2c1,,25% (active),149% (active),inactive,inactive,,
Cc1csc(N/N=C/c2ccc([N+](=O)[O-])cc2)n1,,46% (active),158% (active),inactive,inactive,,
O=C(NNC(=S)NC(=O)c1ccco1)c1ccc(F)cc1,198% (active),69% (active),232% (active),inactive,,,
Cc1ccc(NC(=S)NC(=O)c2cncc(Br)c2)cc1Cl,323% (active),246% (active),449% (active),inactive,,,
O=c1[nH]sc2ccccc12,,,,inactive,inactive,inactive,inactive
Cc1nc(-c2nc(-c3c(C(=O)NNC(=O)c4ccc(Cl)cc4)noc3C)cs2)cs1,140% (active),54.5% (active),184% (active),inactive,,,

SMILES,activation [1],potentiation [2],potentiation [3],outcome [4],outcome [1],outcome [2],outcome [3]
O=C(COC(=O)c1cc(S(=O)(=O)N2CCOCC2)ccc1O)NCCc1ccccc1,,,,inactive,inactive,inactive,inactive
O=C(CN1C2=NCCCN2c2ccccc21)c1ccc2c(c1)OCO2,,,,inactive,inactive,inactive,inactive
COC(=O)C1C(=O)c2c([nH]c(C(=O)OCCSC)c2C)CC1C (stereo not given),,,,inactive,inactive,inactive,inactive
O=S(=O)(/C=C/c1ccccc1)n1cnc2ccccc21,,,,inactive,inactive,inactive,inactive
S=c1[nH]c(-c2ccccc2)cn1/N=C/c1cccc2ccccc12,174% (active),65.5% (active),184% (active),inactive,,,
CCOC(=O)c1c(-c2ccccc2)csc1NC(=S)NC,286% (active),130% (active),324% (active),inactive,,,
COc1cc(OC)cc(C(=O)NC(=S)N2CCCCCC2)c1,,48% (active),198% (active),inactive,inactive,,
O=C1C=C(NCc2ccccc2)c2ccccc2C1=O,140% (active),24% (active),,inactive,,,inactive
Cc1nn(C)c(C(=O)NC(=S)Nc2ccccc2Br)c1Cl,232% (active),96% (active),254% (active),inactive,,,
CCOC(=O)c1sc(NC(=S)NC(=O)c2ccco2)nc1C,142% (active),37% (active),157% (active),inactive,,,
Cc1nnc(C)n1/N=C/c1cc(Br)cc(Br)c1O,145% (active),,,inactive,,inactive,inactive
Fc1cccc2sc(Nc3nnc(-c4ccco4)o3)nc12,354% (active),100% (active),381% (active),inactive,,,
O=C1NN(c2ccccc2)C(=O)/C1=C\c1cccc(OC(=O)c2cccs2)c1,187% (active),61.5% (active),202% (active),inactive,,,
Cc1ccc(C(=O)NNC(=O)CCCCC(=O)NNC(=O)c2ccc(C)cc2)cc1,,,,inactive,inactive,inactive,inactive
CC1CCN(C(=S)NC(=O)c2cccs2)CC1,143% (active),28.5% (active),186% (active),inactive,,,
Cn1cccc1/C=N/n1c(-c2ccc(C(C)(C)C)cc2)n[nH]c1=S,,266% (active),,inactive,inactive,,inactive
O=C(Nc1ccc(C(=O)O)cc1)/C(=C\c1ccc2c(c1)OCO2)NC(=O)c1ccc(Br)cc1,,,,inactive,inactive,inactive,inactive
Cc1sc2nc(C(C)C)nc(SCC(=O)N3c4ccccc4CC3C)c2c1C (stereo not given),164% (active),47.5% (active),177% (active),inactive,,,
O=C(CCN1CCc2ccccc2CC1)c1ccc2c(c1)OCCO2,150% (active),38% (active),176% (active),inactive,,,
Cc1ccc(S(=O)(=O)NCC(c2ccc3c(c2)OCO3)N2CCOCC2)cc1 (stereo not given),,,,inactive,inactive,inactive,inactive
